Screens as filed in PubChem BioAssay.
SENP1 inh: inhibitors of human SENP1 SUMO protease catalytic domain; actives 0.21% (n = 360,000); AID 624204; recombinant SENP1 catalytic domain, CyPet-SUMO1-YPet FRET cleavage; inhibition, % at 10 µM; Q9P0U3;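 active = inhibition at least 30% at 10 µM, raw YFP signal under a set limit, fluorescence ratio 0.5 to 1.5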
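Controls: no-enzyme wells low, DMSO-plus-enzyme wells high control. Test system: human recombinant His6-tagged SENP1 catalytic domain enzyme. Reagent: SFCypet-SUMO1-SFYpet FRET protein substrate, 25 nM final. Doses: one dose per compound, 10 µM, 0.5% DMSO. Detection: FRET, CFP and YFP emission. Timing: 50 min reaction at room temperature.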
Rpn11 inh: blocks the human proteasome subunit Rpn11. actives 0.59% (n = 360,000). human 26S proteasome, Ub4-pepOG fluorescence polarization; 20S core pre-blocked with epoxomicin. O00487. calls only at 20 µM;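 active = inhibition at 20 µM, scaled to each plate's controls, above about 33%, limit read from the data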
Target sequence (O00487 whole entry, looked up): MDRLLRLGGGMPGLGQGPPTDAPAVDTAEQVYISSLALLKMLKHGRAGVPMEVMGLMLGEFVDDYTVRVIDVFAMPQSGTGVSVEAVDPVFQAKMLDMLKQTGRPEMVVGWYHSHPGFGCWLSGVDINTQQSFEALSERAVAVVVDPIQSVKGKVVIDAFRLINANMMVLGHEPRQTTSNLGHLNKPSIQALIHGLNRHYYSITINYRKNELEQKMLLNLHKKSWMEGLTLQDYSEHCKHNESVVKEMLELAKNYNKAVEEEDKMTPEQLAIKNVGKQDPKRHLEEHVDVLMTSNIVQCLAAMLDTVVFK
UBC9 SUMO inh: blocks human SUMOylation mediated by UBC9; P63279; actives 0.36% (n = 290,000); inhibition, % at 35 µM; HTRF SUMOylation assay, SAE1/SAE2 + UBC9, in vitro; AID 2006; in the data active = inhibition above about 50%, passing the limit was not always enough
Target sequence (P63279 whole entry, looked up): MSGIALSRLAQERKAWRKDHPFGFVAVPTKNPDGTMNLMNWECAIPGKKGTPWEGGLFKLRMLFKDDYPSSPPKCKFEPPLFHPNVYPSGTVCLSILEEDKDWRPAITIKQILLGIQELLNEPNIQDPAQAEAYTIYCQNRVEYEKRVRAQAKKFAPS
HNF4A DNA FP: change in binding of human HNF4 alpha to DNA; P41235; HNF4a-FITC DNA binding, fluorescence polarization, 1 h; activity change, % at 10 µM; actives 0.3% (n = 360,000); AID 1224865; in the data active = activity change above about 30%, passing the limit was not always enough
TPT1 inh: blocks Candida albicans tRNA 2'-phosphotransferase; inhibition, % at 5 µM; actives 0.81% (n = 300,000); recombinant caTPT1, FP RNA substrate dephosphorylation; AID 1962;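 active = inhibition above the mean of all tested compounds plus 3 SD, set per screening campaign, cut at about 24% in these data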
CSN inh: blocks human CSN-mediated cullin deneddylation; actives 0.38% (n = 360,000); inhibition, % at 12.5 µM; Purified CSN, SCF-Nedd8-OG deneddylation, fluorescence polarization;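 active = pattern-corrected inhibition above about 35%, with an unprinted fluorescence ratio check between 0.5 and 1.5, limit read from the data, passing the limit was not always enough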
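Assay system: purified human Csn5 enzyme expressed in HEK293T cells; measure: % inhibition; also added: SCFSkp2-Nedd8OG substrate at 10 nM final; technique: fluorescence polarization; times: reaction 90 min, room temperature; medium: Tris buffer pH 7.5, NaCl, DTT, Tween-20, trehalose, ovalbumin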
TPT1 inh confirm: TPT1 (C. albicans) inhibition, confirmation; shares compounds with TPT1 inh; actives 74% (n = 2,400); recombinant caTPT1, fluorescence polarization, RNase T1 coupled; inhibition, % at 5 µM;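 active = inhibition above the primary screen limit, the mean inhibition of all tested compounds plus 3 SD, cut at about 25% in these data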
RNase T1 counter: blocks Aspergillus oryzae RNase T1, a TPT1 counter-screen; shares compounds with TPT1 inh; RNase T1 cleavage, fluorescence polarization, 1536-well; inhibition, % at 5 µM; AID 2153; actives 83% (n = 2,400);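 active = inhibition above the solvent-only control well mean plus 3 SD, limit set per screening run, cut at about 23% in these data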;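 note: inhibitors block cleavage so intact labeled substrate keeps polarization high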
Target sequence (P00651 whole entry, looked up): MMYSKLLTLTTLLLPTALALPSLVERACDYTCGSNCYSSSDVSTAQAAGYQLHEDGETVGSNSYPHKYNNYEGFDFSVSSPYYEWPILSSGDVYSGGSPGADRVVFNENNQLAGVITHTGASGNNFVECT
Each line names hits and unclear results; the compound was inactive in the other large screens (follow-up assays come after a bar, where shown). Rows were chosen to be rich in hits. Some 1.8% of all compounds tested hit in one or more screens of this group.

CCOC(=O)N1CCN(C(=O)c2cccn3c(=O)c4sccc4nc23)CC1	none
COc1cc2c(cc1OC)C(SC)=NC1(CCCC1)C2	none
COc1ccc(CC(=O)NNC2=Nc3cccc4cccc2c34)cc1OC	none
Cc1ccc(-n2nnnc2SCC(=O)N2CC(=O)Nc3ccccc32)cc1	TPT1 inh 28 | TPT1 inh confirm 36 | RNase T1 counter 46
Cc1ccc(N2CN(Cc3ccco3)CNC2=S)c(C)c1	TPT1 inh 48 | TPT1 inh confirm inactive | RNase T1 counter inactive
CC1C/C(=C/c2ccco2)C(=O)/C(=C/c2ccco2)C1 (stereo not given)	TPT1 inh 61 (no result: SENP1 inh, Rpn11 inh, HNF4A DNA FP, CSN inh) | TPT1 inh confirm 62 | RNase T1 counter 71
COc1cc(/C=C2\SC(c3ccc(C)cc3)=NC2=O)cc(OC)c1OC	HNF4A DNA FP 51, TPT1 inh 30, CSN inh 49 (not shown: Rpn11 inh) | TPT1 inh confirm 40 | RNase T1 counter 50
COc1ccc(C(C(=O)NC2CCCC2)N(C(=O)c2ccco2)c2ccccc2C(C)=O)cc1OC (stereo not given)	none
N#CC(C#N)=C/C=C(\Nc1ccc(Cl)cc1)c1ccc(Cl)cc1	TPT1 inh 70 | TPT1 inh confirm inactive | RNase T1 counter inactive
O=c1ccccn1Cc1ccccc1F	none
Cc1ccc(S(=O)(=O)N2CCC(C(=O)NC3CCCCC3C)CC2)cc1 (stereo not given)	none
CC(C)N1CCC2(CC1)C(C#N)=C(N)NC(S)=C2C#N	UBC9 SUMO inh 52, TPT1 inh 68 (no result: SENP1 inh, Rpn11 inh, HNF4A DNA FP, CSN inh) | TPT1 inh confirm 38 | RNase T1 counter 47
O=C(NC1CC1)C1CCN(C2CCN(C(=O)Cc3ccc4c(c3)OCO4)CC2)CC1	none
N=c1oc2cc(O)ccc2cc1C(=O)Nc1ccc(Cl)cc1	TPT1 inh 50 | TPT1 inh confirm 70 | RNase T1 counter 80
CCOC(=O)C1=C(C)N=c2s/c(=C\c3ccc(OCC(=O)O)cc3)c(=O)n2C1c1ccccc1 (stereo not given)	none
O=C(Cc1ccc(Cl)cc1)Nc1ccc(NC(=O)c2ccccc2)cc1	none
Cc1c(N2C(=O)CSC2c2ccccc2)c(=O)n(-c2ccccc2)n1C (stereo not given)	none
N#Cc1c(NC(=O)CSc2nnc(-c3ccncc3)n2CC2CCCO2)sc2c1CCCC2 (stereo not given)	TPT1 inh 115 | TPT1 inh confirm inactive | RNase T1 counter inactive
O=C(O)c1ccccc1-c1ccc(/C=c2\sc3nc4cc(Br)cnc4n3c2=O)o1	TPT1 inh 84, CSN inh 186 (not shown: Rpn11 inh) | TPT1 inh confirm 131 | RNase T1 counter 122
CC1Cc2ccccc2N1c1ncnc(N)c1[N+](=O)[O-] (stereo not given)	none
O=C(Cn1cnc2ccccc21)N/N=C/c1cccc([N+](=O)[O-])c1	TPT1 inh 36 | TPT1 inh confirm inactive | RNase T1 counter inactive
CCOC(=O)CCC(=O)N1CCOCCOCCOCC1	none
CC1C/C(=C/c2cccs2)C(=O)/C(=C/c2cccs2)C1 (stereo not given)	TPT1 inh 26 | TPT1 inh confirm inactive | RNase T1 counter inactive
COc1ccc(/C=C2\SC(c3ccc(C)cc3)=NC2=O)cc1OC	HNF4A DNA FP 86, TPT1 inh 87 (not shown: Rpn11 inh) | TPT1 inh confirm 84 | RNase T1 counter 90
CC1COc2c(N3CCN(C)CC3)c(F)cc3c(=O)c(C(=O)O)cn1c23 (stereo not given)	none (no result: UBC9 SUMO inh)
Oc1c(/C=C/C=C/C=Nc2ccccc2)sc(=S)n1Cc1ccccc1	HNF4A DNA FP 43, TPT1 inh 43 (not shown: Rpn11 inh) | TPT1 inh confirm 28 | RNase T1 counter 39
C=CCn1c(C(CC(C)C)CC(C)O)n[nH]c1=S (stereo not given)	TPT1 inh 43 | TPT1 inh confirm inactive | RNase T1 counter inactive
Cc1sc(NC(=O)c2sc3nc4c(C)cccc4cc3c2N)c(C#N)c1C	TPT1 inh 25 | TPT1 inh confirm 30 | RNase T1 counter 43
COc1cccc(NC(=O)CN(C)C(=O)CCc2nc3sc4c(c3c(=O)[nH]2)CCCC4)c1	none
Cc1nc(Nc2ccc(Cl)cc2Cl)sc1C(=O)Nc1ccccc1	none
N#Cc1cc2nc(O)c(O)nc2cc1[N+](=O)[O-]	none (no result: UBC9 SUMO inh)
COc1cccc(/C=C/C(=O)OCC(=O)NCc2ccco2)c1	none
COC(=O)[C@H](CCSC)NC(=O)NCCc1ccc(F)cc1	none
COc1ccc(/C=C2/SC(c3ccc(C)cc3)=NC2=O)cc1OC	TPT1 inh 112 (not shown: Rpn11 inh) | TPT1 inh confirm 80 | RNase T1 counter 85
COC(=O)C1=C(C)N(CCCC(=O)O)C(=O)NC1c1cc2c(cc1[N+](=O)[O-])OCO2 (stereo not given)	none
CCCCc1ccc(C2C(C#N)=C(N)SC(N)=C2C#N)s1	TPT1 inh 137 (no result: SENP1 inh, Rpn11 inh, HNF4A DNA FP, CSN inh) | TPT1 inh confirm 64 | RNase T1 counter 76
Cc1cc(-c2csc(NC(=O)c3ccccc3C(F)(F)F)n2)c(C)n1Cc1ccccc1	none
Cc1ccc(C2=NOC(=O)/C2=C\c2ccc(C)o2)cc1	TPT1 inh 40 | TPT1 inh confirm inactive | RNase T1 counter inactive
O=C(c1ccco1)[C@@H]1[C@@H]2C(=O)N(c3ccc(F)cc3)C(=O)[C@@H]2[C@H]2C=Cc3ccccc3N21	TPT1 inh 30 | TPT1 inh confirm inactive | RNase T1 counter 31
O=C(O)c1cc(O)c2c(c1)[C@@H]([C@H]1c3cc(C(=O)O)cc(O)c3C(=O)c3c(O[C@@H]4O[C@H](CO)[C@@H](O)[C@H](O)[C@H]4O)cccc31)c1cccc(OC3O[C@H](CO)[C@@H](O)[C@H](O)[C@H]3O)c1C2=O (stereo not given in full)	TPT1 inh 77 (no result: UBC9 SUMO inh) | TPT1 inh confirm 84 | RNase T1 counter inactive
CC1CC(C)CN(C2CCCCC2NS(=O)(=O)c2ccc(Cl)cc2)C1 (stereo not given)	none
COc1ccc(Cc2c(-c3ccc(F)cc3)nc3c(C)cc(Br)cn23)c(C)c1	none (no result: UBC9 SUMO inh, TPT1 inh)
CCOc1ccc2nc(/N=C/c3nc(-c4ccc(Br)cc4)oc3O)sc2c1	TPT1 inh 50 (not shown: Rpn11 inh) | TPT1 inh confirm 58 | RNase T1 counter 68
COc1cccc(C(=O)NC2CC3CCCC(C2)N3CC(=O)Nc2ccc(N(C)C)cc2)c1 (stereo not given)	none
COc1cc(/C=C2\SC(N)=NC2=O)cc(Br)c1O	HNF4A DNA FP 38, TPT1 inh 59, CSN inh 47 (not shown: Rpn11 inh) | TPT1 inh confirm 69 | RNase T1 counter 78
COc1ccccc1C(=O)NCCC(=O)Nc1cccc(C)n1	none
